Source: ChEMBL document CHEMBL4325828, “The Design, Synthesis, and Characterizations of Spore Germination Inhibitors Effective against an Epidemic Strain of Clostridium difficile” (J Med Chem, 2018)

What was measured:
[1] = tested on: Clostridioides difficile; test: Antibacterial activity against Clostridium difficile R20291 assessed as inhibition of spore germination by measuring heat activated spore germination levels at 125 uM in presence of 6 mM taurocholate and 12 mM glycine measured every minute for 2 hrs by standard optical density assay relative to control; assay type: functional; design: scale not given: the % may be the effect or the level left
How it was run: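 R20291 spores were screened at a single 125 µM concentration, with germination followed as the fall in absorbance at 580 nm. Compounds not soluble at 125 µM by visual inspection were discarded. Inhibition is relative to untreated spore samples.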

[2] = tested on: Clostridioides difficile; test: Antibacterial activity against Clostridium difficile R20291 assessed as inhibition of spore germination in presence of 6 mM taurocholate and 12 mM glycine measured every minute for 2 hrs by standard optical density assay; assay type: functional, organism-based
How it was run: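 IC50 was determined on R20291 spores across a range of compound concentrations in sodium phosphate medium with 6 mM taurocholate and 12 mM glycine. Germination was read as the decrease in absorbance at 580 nm.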

[3] = tested on: Clostridioides difficile; test: Potency index, ratio of IC50 for chenodeoxycholate to IC50 for test compound for inhibition of spore germination in Clostridium difficile R20291 in presence of 6 mM taurocholate and 12 mM glycine measured every minute for 2 hrs by standard optical density assay; assay type: functional
[4] = tested on: Clostridioides difficile; test: Antibacterial activity against Clostridium difficile R20291 assessed as inhibition of spore germination in complex BHIS media containing 6 mM taurocholate measured every minute for 2 hrs by standard optical density assay; assay type: functional, organism-based
How it was run: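 IC50 was determined on R20291 spores across multiple compound concentrations in complex BHIS medium supplemented with 6 mM taurocholate. Germination was monitored as the decline in absorbance at 580 nm.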

Compound	Activity [1] [%]	IC50 [2] [µM]	Ratio IC50 [3]	IC50 [4] [µM]
C#CCNC(=O)CC[C@@H](C)[C@H]1CC[C@H]2[C@@H]3[C@H](O)C[C@@H]4C[C@H](O)CC[C@]4(C)[C@H]3C[C@H](O)[C@]12C	59	137		
C[C@H](CCC(=O)NCC1CC1)[C@H]1CC[C@H]2[C@@H]3[C@H](O)C[C@@H]4C[C@H](O)CC[C@]4(C)[C@H]3C[C@H](O)[C@]12C	15	24.3		
C[C@H](CCC(=O)Nc1cccc(N)c1)[C@H]1CC[C@H]2[C@@H]3[C@H](O)C[C@@H]4C[C@H](O)CC[C@]4(C)[C@H]3C[C@H](O)[C@]12C.Cl	59	32		
Cc1cc(F)ccc1NC(=O)CC[C@@H](C)[C@H]1CC[C@H]2[C@@H]3[C@H](O)C[C@@H]4C[C@H](O)CC[C@]4(C)[C@H]3C[C@H](O)[C@]12C	37	24		
C[C@H](CCC(=O)Nc1ccccc1)[C@H]1CC[C@H]2[C@@H]3[C@H](O)C[C@@H]4C[C@H](O)CC[C@]4(C)[C@H]3C[C@H](O)[C@]12C	3	1.8	>225	1.8
C[C@H](CCC(=O)NC1CCCCC1)[C@H]1CC[C@H]2[C@@H]3[C@H](O)C[C@@H]4C[C@H](O)CC[C@]4(C)[C@H]3C[C@H](O)[C@]12C	47	95.4		
C[C@H](CCC(=O)NC1CC1)[C@H]1CC[C@H]2[C@@H]3[C@H](O)C[C@@H]4C[C@H](O)CC[C@]4(C)[C@H]3C[C@H](O)[C@]12C	6	25		
C[C@H](CCC(=O)Nc1ccncc1)[C@H]1CC[C@H]2[C@@H]3[C@H](O)C[C@@H]4C[C@H](O)CC[C@]4(C)[C@H]3C[C@H](O)[C@]12C	17	30.1		
C[C@H](CCC(=O)NC1CCCC1)[C@H]1CC[C@H]2[C@@H]3[C@H](O)C[C@@H]4C[C@H](O)CC[C@]4(C)[C@H]3C[C@H](O)[C@]12C	6	34.1		
Cc1ccc(F)cc1NC(=O)CC[C@@H](C)[C@H]1CC[C@H]2[C@@H]3[C@H](O)C[C@@H]4C[C@H](O)CC[C@]4(C)[C@H]3C[C@H](O)[C@]12C	9	14		
CC(C)CNC(=O)CC[C@@H](C)[C@H]1CC[C@H]2[C@@H]3[C@H](O)C[C@@H]4C[C@H](O)CC[C@]4(C)[C@H]3C[C@H](O)[C@]12C	62	154		
C[C@H](CCC(=O)NCc1ccccc1[N+](=O)[O-])[C@H]1CC[C@H]2[C@@H]3[C@H](O)C[C@@H]4C[C@H](O)CC[C@]4(C)[C@H]3C[C@H](O)[C@]12C	113	225		
